In ChEMBL document CHEMBL1629491, “Post Groebke-Blackburn multicomponent protocol: synthesis of new polyfunctional imidazo[1,2-a]pyridine and imidazo[1,2-a]pyrimidine derivatives as potential antimicrobial agents” (2010) one finds MIC data, which are given here for 21 compounds.

Converted amounts (≈) assume the structure as drawn.

Common to all, as to type: functional
The subject of one test is Staphylococcus aureus. In words: Antimicrobial activity against Staphylococcus aureus after 24 hrs […]. The method, boiled down:
(§1)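 Broth microdilution MIC. Bacteria were grown in Luria broth (1% tryptone, 0.5% yeast extract, 0.5% NaCl, pH 7.2) at 37 °C for 24 h. Mid-log cultures were read at OD540 and diluted to OD 0.004 (5 × 10⁵ CFU/mL) before inoculation. Compounds in DMSO were given as eleven twofold serial dilutions, and plates were incubated at 37 °C for 24 h. MIC was the lowest concentration with no visible growth by turbidity. Cefixime, amoxicillin and vancomycin were the positive controls.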

The test system of a further test is Escherichia coli. In words: Antimicrobial activity against Escherichia coli after 24 hrs […]. The method, boiled down: as §1
In a further test the test system is Klebsiella aerogenes. In words: Antimicrobial activity against Enterobacter aerogenes after 24 hrs […]. In short, it runs like this: as §1
In a further test the test system is Pseudomonas aeruginosa. In words: Antimicrobial activity against Pseudomonas aeruginosa after 24 hrs […]. The method, boiled down: as §1
For a further test, the system named is Enterococcus faecalis. Briefly: Antimicrobial activity against Enterococcus faecalis after 24 hrs […]. In short, it runs like this: as §1
Another test concerns Priestia megaterium. In words: Antimicrobial activity against Bacillus megaterium after 24 hrs […]. In short, it runs like this: as §1

In the case of `Fc1ccc(-c2nnc(-c3ccc4nc(-c5ccc(Oc6ccccc6)cc5)c(Nc5ccccc5)n4c3)o2)cc1`, the MIC amounted to 11.1 mg/L (≈ 20.6 µM) with Staphylococcus aureus; 11.7 mg/L (≈ 21.7 µM) against Escherichia coli; 8.42 mg/L (≈ 15.6 µM) in the test with Klebsiella aerogenes; 9.64 mg/L (≈ 17.9 µM) against Pseudomonas aeruginosa; 12.6 mg/L (≈ 23.3 µM) in the test on Enterococcus faecalis; 17.4 mg/L (≈ 32.3 µM) in the test on Priestia megaterium.
`Cc1ccc(-c2nc3ccc(-c4nnc(-c5ccc([N+](=O)[O-])cc5)o4)cn3c2Nc2ccccc2)cc1`: the MIC against Staphylococcus aureus amounted to 9.85 mg/L (≈ 20.2 µM); with Escherichia coli, 13.4 mg/L (≈ 27.5 µM); against Klebsiella aerogenes, 10.2 mg/L (≈ 20.8 µM); with Pseudomonas aeruginosa, 12.6 mg/L (≈ 25.7 µM); with Enterococcus faecalis, 11.4 mg/L (≈ 23.3 µM); in the test with Priestia megaterium it was 15.5 mg/L (≈ 31.7 µM).
For the compound `Cc1ccc(-c2nnc(-c3ccc4nc(-c5ccc(Br)cc5)c(Nc5ccccc5)n4c3)o2)cc1`, the MIC with Staphylococcus aureus turned out to be 12.3 mg/L (≈ 23.5 µM); in the test with Escherichia coli it was 12.4 mg/L (≈ 23.7 µM); in the test with Klebsiella aerogenes it was 11.3 mg/L (≈ 21.6 µM); in the test on Pseudomonas aeruginosa, 10.2 mg/L (≈ 19.5 µM); in the test on Enterococcus faecalis, 11.8 mg/L (≈ 22.6 µM); against Priestia megaterium it was 16.6 mg/L (≈ 31.7 µM).
Take `O=[N+]([O-])c1ccc(-c2nnc(-c3ccc4nc(-c5ccc(Br)cc5)c(Nc5ccccc5)n4c3)o2)cc1`: the MIC in the test on Staphylococcus aureus was found to be 6.36 mg/L (≈ 11.5 µM); in the test with Escherichia coli it was 7.37 mg/L (≈ 13.3 µM); in the test with Klebsiella aerogenes, 4.12 mg/L (≈ 7.45 µM); in the test on Pseudomonas aeruginosa it was 5.45 mg/L (≈ 9.85 µM); against Enterococcus faecalis, 8.22 mg/L (≈ 14.9 µM); against Priestia megaterium, 12.7 mg/L (≈ 23 µM).
For the compound `Fc1ccc2nc(-c3cnc4nc(-c5ccc(Br)cc5)c(Nc5ccccc5)n4c3)[nH]c2c1`, the MIC against Staphylococcus aureus was 1.23 mg/L (≈ 2.46 µM); against Escherichia coli, 2.29 mg/L (≈ 4.59 µM); with Klebsiella aerogenes it was 2.25 mg/L (≈ 4.51 µM); in the test with Pseudomonas aeruginosa it was 2.85 mg/L (≈ 5.71 µM); in the test on Enterococcus faecalis, 6.64 mg/L (≈ 13.3 µM); in the test with Priestia megaterium, 11.7 mg/L (≈ 23.5 µM).
Regarding `Clc1ccc2nc(-c3cnc4nc(-c5ccc(Br)cc5)c(Nc5ccccc5)n4c3)[nH]c2c1`, the MIC in the test with Staphylococcus aureus worked out at 1.84 mg/L (≈ 3.57 µM); in the test with Escherichia coli, 2.78 mg/L (≈ 5.39 µM); against Klebsiella aerogenes, 2.75 mg/L (≈ 5.33 µM); against Pseudomonas aeruginosa, 2.55 mg/L (≈ 4.94 µM); in the test with Enterococcus faecalis, 5.87 mg/L (≈ 11.4 µM); in the test with Priestia megaterium, 13.7 mg/L (≈ 26.6 µM).
Turning to `Cc1ccc(-c2nc3ncc(-c4nc5ccc(F)cc5[nH]4)cn3c2Nc2ccccc2)cc1`, the MIC against Staphylococcus aureus was 6.32 mg/L (≈ 14.5 µM); against Escherichia coli, 3.44 mg/L (≈ 7.92 µM); in the test on Klebsiella aerogenes, 6.18 mg/L (≈ 14.2 µM); with Pseudomonas aeruginosa it was 4.72 mg/L (≈ 10.9 µM); in the test with Enterococcus faecalis it was 5.76 mg/L (≈ 13.3 µM); against Priestia megaterium it was 17.2 mg/L (≈ 39.5 µM).
In the case of `Fc1ccc2nc(-c3cnc4nc(-c5ccc(Oc6ccccc6)cc5)c(Nc5ccccc5)n4c3)[nH]c2c1`, the MIC with Staphylococcus aureus came to 9.43 mg/L (≈ 18.4 µM); in the test on Escherichia coli it was 10.5 mg/L (≈ 20.5 µM); against Klebsiella aerogenes it was 6.12 mg/L (≈ 11.9 µM); against Pseudomonas aeruginosa it was 7.38 mg/L (≈ 14.4 µM); against Enterococcus faecalis it was 10.4 mg/L (≈ 20.3 µM); against Priestia megaterium, 19.8 mg/L (≈ 38.6 µM).
For `O=[N+]([O-])c1ccc2nc(-c3cnc4nc(-c5ccc(Br)cc5)c(Nc5ccccc5)n4c3)[nH]c2c1`, the MIC in the test with Staphylococcus aureus was 9.32 mg/L (≈ 17.7 µM); against Escherichia coli, 11.7 mg/L (≈ 22.2 µM); against Klebsiella aerogenes it was 10.6 mg/L (≈ 20.2 µM); against Pseudomonas aeruginosa it was 12.2 mg/L (≈ 23.2 µM); against Enterococcus faecalis it was 11.4 mg/L (≈ 21.8 µM); against Priestia megaterium it was 15.4 mg/L (≈ 29.3 µM).
For `O=[N+]([O-])c1ccc(-c2cnc(-c3cnc4nc(-c5ccc(Br)cc5)c(Nc5ccccc5)n4c3)[nH]2)cc1`, the MIC with Staphylococcus aureus is 4.22 mg/L (≈ 7.64 µM); against Escherichia coli, 5.33 mg/L (≈ 9.65 µM); in the test with Klebsiella aerogenes, 9.33 mg/L (≈ 16.9 µM); with Pseudomonas aeruginosa, 7.81 mg/L (≈ 14.1 µM); with Enterococcus faecalis, 9.61 mg/L (≈ 17.4 µM); in the test on Priestia megaterium, 17.4 mg/L (≈ 31.6 µM).
For the compound `Fc1ccc(-c2cnc(-c3cnc4nc(-c5ccc(Br)cc5)c(Nc5ccccc5)n4c3)[nH]2)cc1`, the MIC came out at 0.63 mg/L (≈ 1.2 µM) with Staphylococcus aureus; 1.15 mg/L (≈ 2.19 µM) in the test on Escherichia coli; 1.11 mg/L (≈ 2.11 µM) with Klebsiella aerogenes; 2.34 mg/L (≈ 4.45 µM) in the test on Pseudomonas aeruginosa; 4.21 mg/L (≈ 8.01 µM) in the test on Enterococcus faecalis; 9.17 mg/L (≈ 17.5 µM) against Priestia megaterium.
As for `Clc1ccc(-c2cnc(-c3cnc4nc(-c5ccc(Br)cc5)c(Nc5ccccc5)n4c3)[nH]2)cc1`, the MIC came to 1.76 mg/L (≈ 3.25 µM) in the test with Staphylococcus aureus; 3.11 mg/L (≈ 5.74 µM) with Escherichia coli; 1.89 mg/L (≈ 3.49 µM) against Klebsiella aerogenes; 1.82 mg/L (≈ 3.36 µM) with Pseudomonas aeruginosa; 4.28 mg/L (≈ 7.9 µM) with Enterococcus faecalis; 11.6 mg/L (≈ 21.5 µM) with Priestia megaterium.
As for `Cc1ccc(-c2cnc(-c3cnc4nc(-c5ccc(Br)cc5)c(Nc5ccccc5)n4c3)[nH]2)cc1`, the MIC was found to be 9.49 mg/L (≈ 18.2 µM) with Staphylococcus aureus; 8.11 mg/L (≈ 15.6 µM) in the test with Escherichia coli; 10.8 mg/L (≈ 20.8 µM) against Klebsiella aerogenes; 11.4 mg/L (≈ 22 µM) in the test on Pseudomonas aeruginosa; 11.7 mg/L (≈ 22.4 µM) against Enterococcus faecalis; 15.6 mg/L (≈ 29.8 µM) in the test with Priestia megaterium.
Turning to `Fc1ccc(-c2nnc(-c3cnc4nc(-c5ccc(Br)cc5)c(Nc5ccccc5)n4c3)o2)cc1`, the MIC against Staphylococcus aureus is 0.64 mg/L (≈ 1.21 µM); with Escherichia coli it was 1.33 mg/L (≈ 2.52 µM); with Klebsiella aerogenes, 0.94 mg/L (≈ 1.78 µM); in the test with Pseudomonas aeruginosa it was 1.87 mg/L (≈ 3.55 µM); with Enterococcus faecalis, 1.92 mg/L (≈ 3.64 µM); in the test on Priestia megaterium, 5.45 mg/L (≈ 10.3 µM).
On to `Cc1ccc(-c2nc3ncc(-c4nnc(-c5ccc(F)cc5)o4)cn3c2Nc2ccccc2)cc1`, for which the MIC in the test on Staphylococcus aureus amounted to 5.47 mg/L (≈ 11.8 µM); against Escherichia coli, 2.78 mg/L (≈ 6.01 µM); against Klebsiella aerogenes, 5.29 mg/L (≈ 11.4 µM); in the test on Pseudomonas aeruginosa, 3.65 mg/L (≈ 7.89 µM); in the test with Enterococcus faecalis, 4.58 mg/L (≈ 9.9 µM); in the test on Priestia megaterium it was 15.3 mg/L (≈ 33.1 µM).
As to `O=[N+]([O-])c1ccc(-c2nnc(-c3cnc4nc(-c5ccc(Br)cc5)c(Nc5ccccc5)n4c3)o2)cc1`, the MIC amounted to 3.35 mg/L (≈ 6.04 µM) against Staphylococcus aureus; 3.12 mg/L (≈ 5.63 µM) against Escherichia coli; 2.23 mg/L (≈ 4.02 µM) against Klebsiella aerogenes; 4.45 mg/L (≈ 8.03 µM) against Pseudomonas aeruginosa; 6.18 mg/L (≈ 11.1 µM) in the test on Enterococcus faecalis; 11.2 mg/L (≈ 20.2 µM) with Priestia megaterium.
As to `Clc1ccc(-c2nnc(-c3cnc4nc(-c5ccc(Br)cc5)c(Nc5ccccc5)n4c3)o2)cc1`, the MIC in the test with Staphylococcus aureus turned out to be 2.45 mg/L (≈ 4.51 µM); in the test on Escherichia coli, 2.34 mg/L (≈ 4.3 µM); with Klebsiella aerogenes, 3.16 mg/L (≈ 5.81 µM); against Pseudomonas aeruginosa, 1.56 mg/L (≈ 2.87 µM); against Enterococcus faecalis, 5.37 mg/L (≈ 9.87 µM); with Priestia megaterium, 8.45 mg/L (≈ 15.5 µM).
Regarding `Cc1ccc(-c2nnc(-c3cnc4nc(-c5ccc(Br)cc5)c(Nc5ccccc5)n4c3)o2)cc1`, the MIC against Staphylococcus aureus turned out to be 5.31 mg/L (≈ 10.1 µM); in the test on Escherichia coli, 8.56 mg/L (≈ 16.4 µM); against Klebsiella aerogenes, 6.43 mg/L (≈ 12.3 µM); against Pseudomonas aeruginosa, 7.64 mg/L (≈ 14.6 µM); against Enterococcus faecalis it was 8.71 mg/L (≈ 16.6 µM); against Priestia megaterium, 13.6 mg/L (≈ 26 µM).
Regarding `CC1(C)S[C@@H]2[C@H](NC(=O)[C@H](N)c3ccc(O)cc3)C(=O)N2[C@H]1C(=O)O` [AMOXICILLIN], the MIC in the test on Staphylococcus aureus was 13.3 mg/L (≈ 36.5 µM); against Escherichia coli, 16.4 mg/L (≈ 45 µM); in the test with Klebsiella aerogenes it was 3.65 mg/L (≈ 9.99 µM); in the test with Pseudomonas aeruginosa, 14.5 mg/L (≈ 39.8 µM); in the test on Enterococcus faecalis, 1.22 mg/L (≈ 3.34 µM); against Priestia megaterium, 2.75 mg/L (≈ 7.53 µM).
For the compound `C=CC1=C(C(=O)O)N2C(=O)[C@@H](NC(=O)/C(=N\OCC(=O)O)c3csc(N)n3)[C@H]2SC1` [CEFIXIME], the MIC was 33.9 mg/L (≈ 74.7 µM) in the test on Staphylococcus aureus; 2.34 mg/L (≈ 5.16 µM) against Escherichia coli; 28.2 mg/L (≈ 62.1 µM) in the test on Klebsiella aerogenes; 17.2 mg/L (≈ 38 µM) in the test on Pseudomonas aeruginosa; 27.9 mg/L (≈ 61.6 µM) in the test with Enterococcus faecalis; 128 mg/L (≈ 282 µM) with Priestia megaterium.
As for `CN[C@H](CC(C)C)C(=O)N[C@H]1C(=O)N[C@@H](CC(N)=O)C(=O)N[C@H]2C(=O)N[C@H]3C(=O)N[C@H](C(=O)N[C@H](C(=O)O)c4cc(O)cc(O)c4-c4cc3ccc4O)[C@H](O)c3ccc(c(Cl)c3)Oc3cc2cc(c3O[C@@H]2O[C@H](CO)[C@@H](O)[C@H](O)[C@H]2O[C@H]2C[C@](C)(N)[C@H](O)[C@H](C)O2)Oc2ccc(cc2Cl)[C@H]1O` [VANCOMYCIN], the MIC is 2.75 mg/L (≈ 1.9 µM) against Staphylococcus aureus; 6.65 mg/L (≈ 4.59 µM) in the test on Escherichia coli; 0.52 mg/L (≈ 0.359 µM) with Klebsiella aerogenes; 23.5 mg/L (≈ 16.2 µM) against Pseudomonas aeruginosa; 4.21 mg/L (≈ 2.9 µM) against Enterococcus faecalis; 6.37 mg/L (≈ 4.4 µM) in the test on Priestia megaterium.
